This passage reports IC50 and Solubility results from ChEMBL document CHEMBL1129059, “Antitumor properties of some 2-[(dimethylamino)methyl]phenylgold(III) complexes” (J Med Chem, 1996).

As a reminder, the IC50 is the concentration that gives 50% inhibition. The low end stands for greater potency in that assay, the high end for weaker potency in that assay. Broadly, the Solubility is the dissolved amount per volume that the medium holds. Low values mean a poorly soluble substance, high ones a readily soluble substance.

Data set [1] concerns CH1. The data set can be described thus: Compound was tested for in vitro growth inhibition of Ovarian carcinoma cell line panel CH1. It is filed as functional, cell-based. In a few lines:
(§1)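 Ovarian lines grown as monolayers in DMEM with 10% FBS, insulin, hydrocortisone and L-glutamine under 6% CO2. Cells were seeded at 3–5 × 10³/well and left to attach overnight. Compounds were freshly dissolved in DMA or water and applied for 96 h in quadruplicate wells. Growth was measured by SRB and reported as IC50.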

Data set [2] has as its system A2780. Put plainly: Compound was tested for in vitro growth inhibition of Ovarian carcinoma cell line panel A2780. Format: functional, cell-based, Homo sapiens. In a few lines: as §1
A short description of data set [3]: Solubility at 25 degrees Celsius in 1-Octanol. Format: physicochemical. In a few lines:
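A sample was tumbled in 1-octanol at 25 °C for 24 h and filtered. An aliquot was evaporated and the residue taken up in dilute aqua regia. Gold content was determined as for the aqueous samples, with indium as internal standard.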

Data set [4] concerns SW 1116. Put plainly: Compound was tested for in vitro growth inhibition of primary panel tumor cell line SW1116. Format: functional, cell-based, Homo sapiens. In a few lines:
(§2)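 Primary-panel lines kept in L15, RPMI 1640 plus pyruvate, or MEM, each with 10% FBS. Cells were seeded at 5×10^4–10^5 cells/mL, preincubated 24 h, then exposed 4 h to 0–200 μg/mL from a 2 mg/mL stock in 10% DMA/PBS. After washout and 72 h further growth, cells were read by SRB. IC50 was the concentration giving 50% survival versus untreated controls.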

The subject of data set [5] is HT-1376. The data set can be described thus: Compound was tested for in vitro growth inhibition of primary panel tumor cell line HT1376. Format: functional, cell-based, Homo sapiens. In short, it runs like this: as §2
The test system of data set [6] is A2780. Put plainly: Compound was tested for in vitro growth inhibition of Ovarian carcinoma cell line panel A2780-R. Format: functional, cell-based, Homo sapiens. In a few lines:
as §1

The test system of data set [7] is HT-29. Put plainly: Compound was tested for in vitro growth inhibition of primary panel tumor cell line HT-29/219. It is filed as functional, cell-based, Homo sapiens. In short, it runs like this:
as §2

In data set [8] the test system is SK-OV-3. Put plainly: Compound was tested for in vitro growth inhibition of Ovarian carcinoma cell line panelSK-OV-3. Format: functional, cell-based, Homo sapiens. In a few lines: as §1
In data set [9] the test system is ZR-75-1. Put plainly: Compound was tested for in vitro growth inhibition of primary panel tumor cell line ZR-75-1. Format: functional, cell-based, Homo sapiens. In a few lines:
as §2

The subject of data set [10] is SK-OV-3. Put plainly: Compound was tested for in vitro growth inhibition of primary panel tumor cell lines SK-OV-3. It is filed as functional, cell-based, Homo sapiens. In a few lines:
as §2

In data set [11] the test system is SW-620. Put plainly: Compound was tested for in vitro growth inhibition of primary panel tumor cell lines SW620. Format: functional, cell-based, Homo sapiens. In short, it runs like this:
as §2

Data set [12] can be described thus: Solubility at 25 degrees Celsius in water. The following applies: buffer. Format: physicochemical. In short, it runs like this: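 5–10 mg sample was tumbled in 5.0 mL water at 25 °C for 24 h and filtered. The solution was diluted as needed and gold was quantified with 1 ppm indium as internal standard.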
Data set [13] relates to HX62 cell line. The data set can be described thus: Compound was tested for in vitro growth inhibition of Ovarian carcinoma cell line panel HX62. Format: functional, cell-based, Homo sapiens. In a few lines: as §1
The subject of data set [14] is CH1. The data set can be described thus: Compound was tested for in vitro growth inhibition of Ovarian carcinoma cell line panel CH1-R. It is filed as functional, cell-based. In a few lines:
as §1

Data set [15] deals with SK-OV-3. Put plainly: Compound was tested for in vitro growth inhibition of Ovarian carcinoma cell line panel SK-OV-3. It is filed as functional, cell-based, Homo sapiens. In a few lines:
as §1

For data set [16], the system named is SW-620. Put plainly: Compound was tested for in vitro growth inhibition of primary panel tumor cell line SW620. Format: functional, cell-based, Homo sapiens. In short, it runs like this:
as §2

Data set [17] deals with SK-OV-3. The data set can be described thus: Compound was tested for in vitro growth inhibition of primary panel tumor cell line SK-OV-3. It is filed as functional, cell-based, Homo sapiens. In short, it runs like this:
as §2

Regarding “Dichloro[2-(dimethylamino)methyl]phenyl-C,N]gold-(III)”, the concentration for half-maximal inhibition (IC50) in data set [1] was 13 µM; in data set [2], 8.2 µM; in data set [4], 119 µM; in data set [5], 30 µM; in [6], 47 µM; in [7], 55 µM. Also, the IC50 in data set [8] came to 109 µM; in data set [9], 27 µM; in data set [10] it was 45 µM; in data set [11], 124 µM; in [13], 57 µM; in data set [14] it was 22 µM. Moreover, the figures for the Solubility in data set [3] and in [12] were 920 µM and 250 µM, respectively.
For “Acetato[2-(dimethylamino)methyl]phenyl-C,N]gold-(III)”, the IC50 in data set [1] was 11 µM; in data set [2], 3.5 µM; in data set [15] it was 107 µM; in data set [4], 238 µM; in data set [5] it was 13 µM; in data set [6], 35 µM. In addition, the IC50 in data set [7] is 67 µM; in data set [9], 45 µM; in [10], 13 µM; in data set [11], 281 µM; in [13], 34 µM; in data set [14], 12 µM. In addition, the Solubility is > 5280 µM in data set [3] and > 5230 µM in data set [12].
Regarding “Bis(thiocyanato)[2-(dimethylamino)methyl]phenyl-C,N]gold-(III)”, the concentration for half-maximal inhibition (IC50) in data set [16] came to 51 µM; in [1], 10 µM; in data set [2], 2 µM; in [15], 39 µM; in [4], 47 µM; in data set [5], 6.7 µM. The half-maximal inhibitory concentration (IC50) in data set [6] turned out to be 26 µM; in [7], 25 µM; in [9], 34 µM; in data set [13], 31 µM; in [14], 11 µM; in data set [17] it was 20 µM. For the same substance, the results for the Solubility in data set [3] and in data set [12] were 780 µM and 130 µM, respectively.
